# ChEMBL document CHEMBL4038331 (J Med Chem, 2017)
# Calls of active or inactive are those of the source. The rule behind the calls is not given here.
# Key:
# Liver [1] = experiment: Induction of basal oxygen consumption under nonphosphorylative conditions in rat liver mitochondria after 5 mins in presence of succinate; type: functional
# Method in brief: (§1)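 Glutamate/malate (10/5 mM) or succinate (5 mM) was the substrate, with compound 2.5–10 μM for 5 min (state 2). ADP was added (125 nmol glutamate/malate; 75 nmol succinate), then oligomycin 2 μg/mL, then FCCP 1 μM. RCR and ADP/O were calculated. Seven experiments.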
# Liver [2] = experiment: Drug uptake in rat liver extra-mitochondria at 1 uM in presence of succinate/valinomycin by TPP+-based electrode assay; type: ADME, tissue-based
# Method in brief: (§2)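 TPP+-selective electrode with rat liver mitochondria (0.5 mg/mL) in 120 mM KCl, 10 mM HEPES pH 7.2, 1 mM EGTA at 37 °C with rotenone 1.5 μM. Five 1 μM additions calibrated the electrode, then succinate 10 mM was added, then valinomycin 0.2 μg/mL. The accumulation ratio assumed a matrix volume of ~0.5 μL/mg with a binding correction.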
# [3] = Antioxidant activity assessed as DPPH radical scavenging activity measured every minute for 45 mins; type: functional
# Method in brief: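 DPPH• ethanolic solution diluted to absorbance 0.72 ± 0.02 at 515 nm. Ethanolic test solutions (50–500 μM) were added in triplicate and read at 515 nm. Inhibition was taken against an ethanol blank (100% radical), and IC50 was read from dose–response curves.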
# HepG2 [4] = experiment: Cytotoxicity against human HepG2 cells assessed as depletion of intracellular GSH content at 100 uM after 48 hrs by HPLC analysis; type: cell-based; details: hepg2, 48 h
# Method in brief: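 HepG2 cells (4 × 10^5 per 100 mm dish) were incubated 48 h, collected and stored at −80 °C in PBS. Reduced GSH was measured by reverse-phase HPLC with detection at 515 nm and expressed as nmol GSH/μg protein. Four experiments.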
# Liver [5] = experiment: Increase in oligomycin-inhibited respiration in rat liver mitochondria after 5 mins in presence of glutamate/malate; type: functional; method in brief: as §1
# HepG2 [6] = experiment: Cytotoxicity against human HepG2 cells assessed as chromatin condensation at 100 uM after 48 hrs Hoechst 33342-staining based epifluorescence microscopic analysis; type: cell-based; details: hepg2, 48 h
# Method in brief: (§3)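 HepG2 cells on coverslips (8 × 10^4 cells/2 mL) were treated 48 h. In the last 30 min, cells were stained with TMRM (100 nM) and Hoechst 33342 (1 μg/mL) in HBSS pH 7.4 at 37 °C in the dark. Live cells were imaged by fluorescence microscopy, four random fields per well, three experiments.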
# HepG2 [7] = experiment: Cytotoxicity against human HepG2 cells assessed as mitochondrial depolarization at 100 uM after 48 hrs TMRM-staining based epifluorescence microscopic analysis; type: cell-based; details: hepg2, 48 h; method in brief: as §3
# [8] = Iron chelating activity in ammonium acetate buffer assessed as inhibition of [Fe(ferrozine)3]2+ formation at 100 uM at pH 6.7 measured after 10 mins by spectrophotometric analysis
# Method in brief: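 Ferrozine assay in ammonium acetate buffer pH 6.7. Compound (100 μM) plus ammonium iron(II) sulfate (20 μM) for 10 min, read at 562 nm. Ferrozine was added, incubated 10 min at 37 °C, and re-read at 562 nm. The first reading was subtracted, with a DMSO blank and EDTA = 100%. Three experiments.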
# Liver [9] = experiment: Induction of basal respiration in rat liver mitochondria measured 5 mins after ADP phosphorylation in presence of succinate; type: functional; method in brief: as §1
# Liver [10] = experiment: Decrease in oxidative phosphorylation efficiency in rat liver mitochondria assessed as reduction in coupling between ATP systhesis and oxygen consumption after 5 mins in presence of succinate; type: functional; method in brief: as §1
# HepG2 [11] = experiment: Cytotoxicity against human HepG2 cells assessed as reduction in cell density at 0.5 to 100 uM after 48 hrs by SRB assay; type: cell-based; details: hepg2, 48 h
# [12] = Lipophilicity of compound in Ag/AgCl-NaCl containing PET membrane assessed as tranfer potential at pH 7; type: physicochemical
# Method in brief: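 Transfer across a liquid–liquid interface on a microporous PET membrane, with 1,6-dichlorohexane organic phase containing BTPPATPBCl. A gelled 2 mM BTPPACl + 2 mM NaCl reference was used, with 10 mM Tris-HCl pH 7.0 aqueous electrolyte.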
# Liver [13] = experiment: Decrease in oxidative phosphorylation efficiency in rat liver mitochondria assessed as reduction in respiratory control ratio after 5 mins in presence of glutamate/malate; type: functional; method in brief: as §1
# Liver [14] = experiment: Induction of basal respiration in rat liver mitochondria measured 5 mins after ADP phosphorylation in presence of glutamate/malate; type: functional; method in brief: as §1
# HepG2 [15] = experiment: Antioxidant activity in human HepG2 cells assessed as reduction in FeSO4-induced cell toxicity at 100 uM preincubated for 1 hr followed by FeSO4 addition for 48 hrs by SRB assay; type: functional, cell-based
# Method in brief: (§4)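 HepG2 cells, grown in high-glucose DMEM with 10% FBS at 37 °C and 5% CO2, seeded at 2 × 10^4 cells/500 μL. Cells were preincubated with compound, then given 250 μM FeSO4 or 250 μM H2O2. Cell mass was read by SRB (fixed, stained, OD 540 nm) as % of untreated control. Four independent experiments.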
# [16] = Redox potential of compound in Ag/AgCl-NaCl containing phosphate buffer at 0.1 mM at pH 7.4 by cyclic voltammetric analysis
# Method in brief: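 Voltammetry used a glassy carbon working electrode, Pt counter and Ag/AgCl reference. Compound was at 0.1 mM final (10 mM ethanolic stock) in pH 7.4 potassium phosphate electrolyte.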
# Liver [17] = experiment: Induction of basal oxygen consumption under nonphosphorylative conditions in rat liver mitochondria after 5 mins in presence of glutamate/malate; type: functional; method in brief: as §1
# Liver [18] = experiment: Induction of ADP-stimulated respiration in rat liver mitochondria after 5 mins in presence of succinate; type: functional; method in brief: as §1
# HepG2 [19] = experiment: Antioxidant activity in human HepG2 cells assessed as reduction in H2O2-induced cell toxicity at 100 uM preincubated for 1 hr followed by H2O2 addition for 48 hrs by SRB assay; type: functional, cell-based; method in brief: as §4
# Liver [20] = experiment: Induction of ADP-stimulated respiration in rat liver mitochondria after 5 mins in presence of glutamate/malate; type: functional; method in brief: as §1
# Liver [21] = experiment: Increase in oligomycin-inhibited respiration in rat liver mitochondria after 5 mins in presence of succinate; type: functional; method in brief: as §1
# Liver [22] = experiment: Antioxidant activity in rat liver mitochondria assessed as inhibition of ADP/FeSO4-induced lipid peroxidation at 5 uM preincubated for 5 mins followed by ADP/FeSO4 addition; type: functional
# Method in brief: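 Rat liver mitochondria (2 mg) in 100 mM KCl, 10 mM Tris-HCl pH 7.6, with glutamate/malate (5/2.5 mM) at 37 °C. After 5 min with compound (5 μM), peroxidation was started with ADP/0.1 mM FeSO4. The lag phase of O2 consumption was measured by Clark electrode and expressed as % of control. Six experiments.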
# Liver [23] = experiment: Ratio of drug level in rat liver intra-mitochondria to extra-mitochondria at 1 uM in presence of succinate/valinomycin by TPP+-based electrode assay; type: ADME, tissue-based; method in brief: as §2
# Liver [24] = experiment: Decrease in oxidative phosphorylation efficiency in rat liver mitochondria assessed as reduction in coupling between ATP systhesis and oxygen consumption after 5 mins in presence of glutamate/malate; type: functional; method in brief: as §1
# [25] = Antioxidant activity assessed as ABTS radical scavenging activity measured each minute for 15 mins by spectrophotometric analysis; type: functional
# Method in brief: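 ABTS•+ generated from 7 mM ABTS plus potassium persulfate, held 16 h dark at room temperature, then diluted in ethanol to absorbance 0.72 ± 0.02. Ethanolic test solutions (10–500 μM) were added to radical solution in triplicate. Inhibition was taken against an ethanol blank (100% radical), and IC50 was read from dose–response curves.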
# HepG2 [26] = experiment: Antioxidant activity in human HepG2 cells assessed as intracellular GSH content per ug of protein at 100 uM after 48 hrs by HPLC analysis (reference value: 17.81 nmol); type: functional
# Liver [27] = experiment: Drug uptake in rat liver intra-mitochondria at 1 uM in presence of succinate/valinomycin by TPP+-based electrode assay; type: ADME, tissue-based; method in brief: as §2
# [28] = Antioxidant activity assessed as GO radical scavenging activity measured for 30 mins in absence of light; type: functional
# Method in brief: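 Ethanolic GO• (5 mM stock) diluted to absorbance 1.00 ± 0.02 at 428 nm. Test solutions (5–75 μM in ethanol) were added in triplicate and read at 428 nm at room temperature. Inhibition was taken against an ethanol blank (100% radical).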
compound,measurement,setting,value
CS(=O)(=O)[O-].O=C(/C=C/c1cc(O)c(O)c(O)c1)NCCCCCC[P+](c1ccccc1)(c1ccccc1)c1ccccc1,Activity,Liver [1],Dose-dependent effect
same,Drug uptake,Liver [2],2.4 µM
same,IC50,[3],19 µM
same,Activity,HepG2 [4],Non-Toxic
same,Activity,Liver [5],Dose-dependent effect
same,Activity,HepG2 [6],Non-Toxic
same,Activity,HepG2 [7],Non-Toxic
same,inhibition,[8],Active
same,Activity,Liver [9],Dose-dependent effect
same,Activity,Liver [10],Dose-dependent effect
same,Activity,HepG2 [11],Non-Toxic
same,Activity,[12],0.498 V
same,Activity,Liver [13],Dose-dependent effect
same,Activity,Liver [14],Dose-dependent effect
same,inhibition,HepG2 [15],Active
same,Activity,[16],0.034 V
same,Activity,Liver [17],Dose-dependent effect
same,Activity,Liver [18],Dose-dependent effect
same,inhibition,HepG2 [19],Active
same,Activity,Liver [20],Dose-dependent effect
same,Activity,Liver [21],Dose-dependent effect
same,inhibition,Liver [22],Active
same,Ratio,Liver [23],2100
same,Activity,Liver [24],Dose-dependent effect
same,IC50,[25],12.2 µM
same,Activity,HepG2 [26],26.94 nmol
same,Drug uptake,Liver [27],2 mM
same,IC50,[28],3.1 µM
